ChEMBL document CHEMBL5058577, “EUbOPEN Chemogenomics Library 2 (Multiplex)” (2022)

System: U2OS
Assay: Multiplex assay against U2OS
Assay type: toxicity, cell-based
Details: human
Outline: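 Per cents of healthy-nucleus cells form the tubulin, mitochondrial-mass and membrane-permeability phenotype values. Live cells were stained at seeding with Hoechst33342, BioTracker Green Microtubule Cytoskeleton Dye, MitoTracker Red and Annexin V Alexa Fluor 680. After compound addition they were imaged on a CQ1 microscope at 37°C and 5% CO2, and CellPathfinder machine-learning gating split them into Hoechst high-intensity objects or normal cells, normal cells into healthy, pyknosed or fragmented nuclei, and pyknosed cells into mitotic or apoptotic.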

[1] = 12 h, 1 µM, compound concentration 1 uM, replicate 1
[2] = 12 h, 1 µM, compound concentration 1 uM, replicate 2
[3] = 12 h, 10 µM, compound concentration 10 uM, replicate 1
[4] = 12 h, 10 µM, compound concentration 10 uM, replicate 2
[5] = 24 h, 1 µM, compound concentration 1 uM, replicate 1
[6] = 24 h, 1 µM, compound concentration 1 uM, replicate 2
[7] = 24 h, 10 µM, compound concentration 10 uM, replicate 1
[8] = 24 h, 10 µM, compound concentration 10 uM, replicate 2
[9] = 48 h, 1 µM, compound concentration 1 uM, replicate 1
[10] = 48 h, 1 µM, compound concentration 1 uM, replicate 2
[11] = 48 h, 10 µM, compound concentration 10 uM, replicate 1
[12] = 48 h, 10 µM, compound concentration 10 uM, replicate 2

CCCCC(=O)N(Cc1ccc(-c2ccccc2-c2nnn[nH]2)cc1)[C@H](C(=O)O)C(C)C
Population Apoptotic (%) [1]: 85%
Population Fragmented Nuclei (%) [1]: 28%
Population Healthy Nuclei (%) [1]: 63%
Population Hoechst High Intensity Objects (%) [1]: 1%
Population Membrane Permeable-Phenotype (%) [1]: 8%
Population Mitochondria Different-Phenotype (%) [1]: 3%
Population Mitotic Cells (%) [1]: 14%
Population Normal (%) [1]: 98%
Population Pyknosed Nuclei (%) [1]: 8%
Population Tubulin-Different-Phenotype (%) [1]: 4%
Total Cell Count [1]: 259
Population Apoptotic (%) [2]: 100%
Population Fragmented Nuclei (%) [2]: 15%
Population Healthy Nuclei (%) [2]: 79%
Population Hoechst High Intensity Objects (%) [2]: 3%
Population Membrane Permeable-Phenotype (%) [2]: 9%
Population Mitochondria Different-Phenotype (%) [2]: 5%
Population Mitotic Cells (%) [2]: 0%
Population Normal (%) [2]: 96%
Population Pyknosed Nuclei (%) [2]: 4%
Population Tubulin-Different-Phenotype (%) [2]: 2%
Total Cell Count [2]: 130
Population Apoptotic (%) [3]: 75%
Population Fragmented Nuclei (%) [3]: 35%
Population Healthy Nuclei (%) [3]: 55%
Population Hoechst High Intensity Objects (%) [3]: 1%
Population Membrane Permeable-Phenotype (%) [3]: 3%
Population Mitochondria Different-Phenotype (%) [3]: 2%
Population Mitotic Cells (%) [3]: 25%
Population Normal (%) [3]: 98%
Population Pyknosed Nuclei (%) [3]: 9%
Population Tubulin-Different-Phenotype (%) [3]: 2%
Total Cell Count [3]: 218
Population Fragmented Nuclei (%) [4]: 24%
Population Healthy Nuclei (%) [4]: 71%
Population Hoechst High Intensity Objects (%) [4]: 0%
Population Membrane Permeable-Phenotype (%) [4]: 1%
Population Normal (%) [4]: 99%
Population Pyknosed Nuclei (%) [4]: 3%
Population Tubulin-Different-Phenotype (%) [4]: 0%
Total Cell Count [4]: 108
Population Apoptotic (%) [5]: 86%
Population Fragmented Nuclei (%) [5]: 23%
Population Healthy Nuclei (%) [5]: 68%
Population Hoechst High Intensity Objects (%) [5]: 2%
Population Membrane Permeable-Phenotype (%) [5]: 5%
Population Mitochondria Different-Phenotype (%) [5]: 3%
Population Mitotic Cells (%) [5]: 13%
Population Normal (%) [5]: 97%
Population Pyknosed Nuclei (%) [5]: 7%
Population Tubulin-Different-Phenotype (%) [5]: 2%
Total Cell Count [5]: 289
Population Apoptotic (%) [6]: 83%
Population Fragmented Nuclei (%) [6]: 10%
Population Healthy Nuclei (%) [6]: 77%
Population Hoechst High Intensity Objects (%) [6]: 6%
Population Membrane Permeable-Phenotype (%) [6]: 9%
Population Mitochondria Different-Phenotype (%) [6]: 6%
Population Mitotic Cells (%) [6]: 16%
Population Normal (%) [6]: 93%
Population Pyknosed Nuclei (%) [6]: 12%
Population Tubulin-Different-Phenotype (%) [6]: 7%
Total Cell Count [6]: 158
Population Apoptotic (%) [7]: 82%
Population Fragmented Nuclei (%) [7]: 31%
Population Healthy Nuclei (%) [7]: 59%
Population Hoechst High Intensity Objects (%) [7]: 2%
Population Membrane Permeable-Phenotype (%) [7]: 3%
Population Mitochondria Different-Phenotype (%) [7]: 2%
Population Mitotic Cells (%) [7]: 17%
Population Normal (%) [7]: 97%
Population Pyknosed Nuclei (%) [7]: 8%
Population Tubulin-Different-Phenotype (%) [7]: 2%
Total Cell Count [7]: 272
Population Apoptotic (%) [8]: 84%
Population Fragmented Nuclei (%) [8]: 22%
Population Healthy Nuclei (%) [8]: 67%
Population Hoechst High Intensity Objects (%) [8]: 0%
Population Membrane Permeable-Phenotype (%) [8]: 4%
Population Mitochondria Different-Phenotype (%) [8]: 8%
Population Mitotic Cells (%) [8]: 15%
Population Normal (%) [8]: 100%
Population Pyknosed Nuclei (%) [8]: 9%
Population Tubulin-Different-Phenotype (%) [8]: 6%
Total Cell Count [8]: 135
Population Apoptotic (%) [9]: 86%
Population Fragmented Nuclei (%) [9]: 17%
Population Healthy Nuclei (%) [9]: 75%
Population Hoechst High Intensity Objects (%) [9]: 2%
Population Membrane Permeable-Phenotype (%) [9]: 5%
Population Mitochondria Different-Phenotype (%) [9]: 3%
Population Mitotic Cells (%) [9]: 13%
Population Normal (%) [9]: 97%
Population Pyknosed Nuclei (%) [9]: 7%
Population Tubulin-Different-Phenotype (%) [9]: 2%
Total Cell Count [9]: 397
Population Apoptotic (%) [10]: 85%
Population Fragmented Nuclei (%) [10]: 20%
Population Healthy Nuclei (%) [10]: 68%
Population Hoechst High Intensity Objects (%) [10]: 3%
Population Membrane Permeable-Phenotype (%) [10]: 7%
Population Mitotic Cells (%) [10]: 15%
Population Normal (%) [10]: 96%
Population Pyknosed Nuclei (%) [10]: 10%
Population Tubulin-Different-Phenotype (%) [10]: 3%
Total Cell Count [10]: 201
Population Apoptotic (%) [11]: 83%
Population Fragmented Nuclei (%) [11]: 22%
Population Healthy Nuclei (%) [11]: 70%
Population Hoechst High Intensity Objects (%) [11]: 1%
Population Membrane Permeable-Phenotype (%) [11]: 6%
Population Mitochondria Different-Phenotype (%) [11]: 2%
Population Mitotic Cells (%) [11]: 16%
Population Normal (%) [11]: 98%
Population Pyknosed Nuclei (%) [11]: 7%
Population Tubulin-Different-Phenotype (%) [11]: 2%
Total Cell Count [11]: 347
Population Apoptotic (%) [12]: 87%
Population Fragmented Nuclei (%) [12]: 21%
Population Healthy Nuclei (%) [12]: 60%
Population Hoechst High Intensity Objects (%) [12]: 4%
Population Membrane Permeable-Phenotype (%) [12]: 4%
Population Mitochondria Different-Phenotype (%) [12]: 3%
Population Mitotic Cells (%) [12]: 12%
Population Normal (%) [12]: 95%
Population Pyknosed Nuclei (%) [12]: 17%
Population Tubulin-Different-Phenotype (%) [12]: 6%
Total Cell Count [12]: 188
